A selection: hits, their analogues and other compounds. The true share with any hit is near 1.4%.
IDE cell activ: boosts human insulin-degrading enzyme activity in HEK cells; activation, % at 5.96 µM; 0.073% of 340,000 active; P14735; FAbeta-B cleavage, fluorescence polarization; 0% vehicle, 100% cell-free pure enzyme wells;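 active = activation above the mean of all tested compounds plus 3 SD, set per screening campaign, cut at about 17% in these data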
Yeast superoxide: caloric restriction mimetics inhibiting age-related superoxide in yeast | S. cerevisiae aged cells, superoxide DHE fluorescence; hits give low values | superoxide response (% of plate mean), % at 10 µM | 0.18% of 330,000 active | AID 2690;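 active = superoxide response under a set limit, about three screen SD below normal, cut at about 65% in these data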;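 also: yeast aged for seven days with compound at 30 °C before DHE staining; 100% = average MFI of all compound-treated wells on the plate with controls excluded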
Efflux pump mplx: inhibitors of Candida antifungal efflux pumps expressed in yeast | 0.44% of 330,000 active | AID 485275 | inhibition, % at 10 µM | S. cerevisiae Candida pump triplex, Nile Red efflux;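 active = plate passing quality check with inhibition over a set limit, or well fluorescence over plate mean plus 4 SD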;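 also: Nile Red retained in pooled yeast measured as flow cytometry median fluorescence; 0% = buffer negative control and 100% = Enniatin B positive control; higher means more Nile Red kept so more efflux inhibition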
TbMetRS inhib: Trypanosoma brucei MetRS inhibition | 0.4% of 360,000 active | inhibition, % at 11.9 µM | purified T. brucei MetRS, ATP depletion, Kinase-Glo luminescence;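 active = inhibition above a per-plate cutoff of the control wells' mean inhibition plus 3 SD, cut at about 5.5% in these data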;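 also: 0% = DMSO wells median and 100% = median of wells with control inhibitor compound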
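Dosing: 11.9 µM compound single dose, 0.9% DMSO; Assay system: purified T. brucei MetRS enzyme; Measured by: Kinase-Glo luciferase luminescence reporting remaining unconsumed ATP; Schedule: 15 min plus 2 h at 25 °C.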
HDAC3 inhib: inhibitors of human histone deacetylase 3; inhibition, % at 8.3 µM; 0.15% of 320,000 active; recombinant HDAC3, fluorogenic peptide/trypsin coupled, fluorescence; O15379; in the data active = inhibition above about 26%, passing the limit was not always enough
Target sequence (O15379 whole entry, looked up): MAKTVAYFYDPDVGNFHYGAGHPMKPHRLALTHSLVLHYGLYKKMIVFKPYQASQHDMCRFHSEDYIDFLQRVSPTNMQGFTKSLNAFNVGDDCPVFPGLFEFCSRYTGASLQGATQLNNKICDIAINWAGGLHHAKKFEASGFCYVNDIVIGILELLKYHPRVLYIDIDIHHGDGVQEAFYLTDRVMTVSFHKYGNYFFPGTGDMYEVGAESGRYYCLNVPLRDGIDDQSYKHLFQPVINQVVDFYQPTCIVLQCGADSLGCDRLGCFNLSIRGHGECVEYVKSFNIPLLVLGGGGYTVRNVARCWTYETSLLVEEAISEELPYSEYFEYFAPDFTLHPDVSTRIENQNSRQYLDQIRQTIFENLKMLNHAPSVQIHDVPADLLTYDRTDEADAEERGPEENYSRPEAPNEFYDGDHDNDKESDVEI
IDE inh: inhibits human insulin-degrading enzyme in HEK cells. AID 434962. 0.41% of 320,000 active. inhibition, % at 5.59 µM. P14735. FAbetaB cleavage, fluorescence polarization;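 active = percent inhibition above the average of all tested compounds plus 3 SD, set per screening campaign, cut at about 16% in these data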;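 also: IDE supplied by intact live HEK cells; FP after avidin binding of uncleaved biotin substrate so inhibition keeps polarization high; 0% = DMSO wells and 100% = 60 µM reference IDE inhibitor Ii1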
TbMetRS confirm: confirmation of Trypanosoma brucei MetRS inhibitors. shares compounds with TbMetRS inhib. inhibition, % at 11.9 µM. T. brucei MetRS enzyme, luminescence (ATP depletion). 93% of 1,400 active; in the data active = inhibition above about 7%
Jurkat tox: counter-screen for T. brucei MetRS inhibitors: Jurkat cell cytotoxicity | shares compounds with TbMetRS inhib | Jurkat cells viability, ATP luminescence | inhibition, % at 8.3 µM | 12% of 1,400 active | AID 624413; in the data active = inhibition above about 15%;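 also: 0% = vehicle and 100% = reference inhibitor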
Tb MetRS inh FP: T. brucei MetRS inhibition, orthogonal assay; shares compounds with TbMetRS inhib; purified T. brucei MetRS, fluorescence polarization; inhibition, % at 11.9 µM; 44% of 1,400 active; in the data active = inhibition above about 17%;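 also: 0% = vehicle wells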
* hit, by the source's call; x = no result shown.

SMILES | IDE cell activ | Yeast superoxide | Efflux pump mplx | TbMetRS inhib | HDAC3 inhib | IDE inh | TbMetRS confirm | Jurkat tox | Tb MetRS inh FP
Cc1ccc(NC(=O)COC(=O)CN2C(=O)c3ccccc3C2=O)cc1 | 0 | 85 | 0 | 0 | -1 | -1 | x | x | x
CC(=O)c1c[nH]c(C(=O)NCc2cccc(C(F)(F)F)c2)c1 | 1 | 84 | 0 | 92* | -2 | 3 | 94* | 0 | 78*
N#C/C(=C\c1ccc(O)c([N+](=O)[O-])c1)c1nc2ccccc2s1 | -3 | x | x | 0 | x | x | x | x | x
O=C1N(Cc2cccc(Cl)c2)C[C@@H]2C[C@@H](c3c[nH]c4ccccc34)N3CCC[C@@]123 | 1 | 90 | 0 | 5.9* | -1 | 5 | 11* | 5 | 8
O=C(CNc1cc(S(=O)(=O)N2CCOCC2)ccc1N1CCCC1)Nc1ccc(Cl)cc1F | x | x | x | 5 | x | x | x | x | x
CCn1cnc2cc(NCc3cccc(OC)c3O)ccc21 | 4 | 96 | 0 | 18* | -4 | -1 | 36* | 4 | 15
O=C(NCCc1nc2ccccc2[nH]1)c1ccc([N+](=O)[O-])cc1 | 2 | 114 | 0 | 36* | -2 | 2 | 58* | 4 | 29*
O=C(NCC1CCCO1)c1cccc(S(=O)(=O)N2CCOCC2)c1 (stereo unspecified) | -4 | 91 | 0 | 0 | 6 | -1 | x | x | x
COc1cc(F)cc(-c2ccc3c(c2)c(C#Cc2ccsc2)c(-c2cc(OC)cc(OC)c2)n3C)c1 | -6 | 78 | 0 | 0 | -1 | 6 | x | x | x
CC(=O)NCCc1nc2ccccc2[nH]1 | 1 | 96 | 0 | 0 | 3 | 5 | x | x | x
COC(=O)C1=CN(c2cccc(OCc3ccccc3)c2)C(N)=C(C#N)C1c1ccc(-c2ccccc2)cc1 (stereo unspecified) | x | x | x | 0 | x | x | x | x | x
CN(CC(=O)Nc1c(Cl)cccc1Cl)C(=O)c1ccc(-n2cncn2)c([N+](=O)[O-])c1 | 5 | 110 | 0 | 1 | 2 | 8 | x | x | x
O=C(NCCSCc1ccco1)Nc1ccc(Cl)cc1 | 3 | 94 | 0 | 6.4* | 6 | -1 | 16* | 4 | 8
O=C(NCC(O)COc1ccc([N+](=O)[O-])cc1)Nc1ccccc1 (stereo unspecified) | 7 | 102 | 0 | 42* | 3 | -3 | 62* | 2 | 41*
CC(CCc1ccccc1)NC(=O)c1ccc2nc(N3CCOCC3)sc2c1 (stereo unspecified) | 6 | 103 | 0 | -1 | 4 | -1 | x | x | x
Cc1cc(C)c2nc(N3CCN(C(=O)c4ccco4)CC3)sc2c1 | -7 | 105 | 0 | 0 | -1 | 10 | x | x | x
Cc1ccc(NC(=O)C=NOCC(=O)Nc2cc(C)cc(C)c2)cc1 | 0 | 91 | 0 | 24* | 0 | 3 | 58* | -4 | 41*
CSc1nc(-c2ccccc2)cn1-c1ccc(NC(C)=O)cc1 | -3 | 109 | 0 | -1 | 7 | 7 | x | x | x
O=C(Nc1cc(Cl)ccc1F)c1ccc(-n2cncn2)c([N+](=O)[O-])c1 | 0 | 106 | 0 | 22* | x | 9 | 58* | -2 | 21*
O=C(CNc1cc(S(=O)(=O)N2CCOCC2)ccc1NCC1CCCO1)Nc1ccccc1F (stereo unspecified) | 6 | 85 | 0 | 11* | 1 | -4 | 4 | -1 | -5
O=C(CCC(=O)OCc1ccc(Br)cc1)Nc1ccccc1 | -4 | 100 | 0 | 6.1* | 1 | 5 | 14* | -3 | 6
CCOc1ccc(Cl)cc1/C=N/NC(=O)c1ccccc1 | 0 | 94 | 0 | -1 | 1 | 0 | x | x | x
CCCCn1cnc2cc(NCc3cccc(OC)c3O)ccc21 | 7 | 103 | 0 | 3 | 4 | -5 | x | x | x
Clc1ccc(SCc2nc3ccccc3[nH]2)cc1 | 3 | 97 | 0 | 17* | 0 | 0 | 30* | 8 | 13
COc1cccc(NC(=O)CN(C)CC(=O)Nc2ccc(Br)cc2)c1 | 5 | 91 | 0 | 11* | -5 | -1 | 20* | 3 | 23*
SMILES | IDE cell activ | Yeast superoxide | Efflux pump mplx | TbMetRS inhib | HDAC3 inhib | IDE inh | TbMetRS confirm | Jurkat tox | Tb MetRS inh FP
COc1ccc(-c2cc(=O)n(CCC#N)[nH]2)cc1 | -6 | 103 | 0 | 16* | 1 | 3 | 2 | 2 | 4
C=CCN=C1CC(C)(C)CC(=O)/C1=C(/O)CCC(=O)OC | 3 | 91 | 0 | 0 | -2 | -3 | x | x | x
O=C(CSc1nnc2c(n1)[nH]c1ccccc12)NCc1ccccc1F | 2 | 107 | 0 | 6.5* | -5 | 0 | 44* | 5 | 27*
O=C(CCCC1=NS(=O)(=O)c2ccccc2N1)NCCc1ccc(Cl)cc1 | 6 | 131 | 0 | 2 | 0 | -2 | x | x | x
CC(C)(Oc1ccc(Cl)cc1)C(=O)OCc1nc2ccsc2c(=O)[nH]1 | -18 | 92 | 0 | 20* | 4 | 10 | 64* | 3 | 38*
Cc1cc(C)n(CCNC(=O)c2cc(COc3ccc(F)cc3Cl)on2)n1 | 1 | 112 | 0 | 0 | -3 | 2 | x | x | x
Cc1cccc(C)c1Nc1nnc(SCC(=O)NC2CCS(=O)(=O)C2)s1 (stereo unspecified) | 1 | 106 | 0 | 0 | 6 | -3 | x | x | x
CCOc1cc(/C=C2\N=C(C)OC2=O)cc(Br)c1OCC(=O)OC | 2 | 97 | 0 | -1 | 18 | 1 | x | x | x
CC(=O)c1cccc(NC(=O)C(C)N(C)CC(=O)Nc2ccc(Cl)cc2)c1 (stereo unspecified) | 7 | 107 | 0 | 35* | 13 | 2 | 53* | 6 | 25*
CCN(C(=O)CSc1nnc(Nc2ccccc2)s1)C1CCS(=O)(=O)C1 (stereo unspecified) | 2 | 89 | 0 | 7.4* | 1 | 4 | 16* | -7 | 4
CN(CC(=O)Nc1ccc(F)c(F)c1F)C(=O)c1ccc(-n2cncn2)c([N+](=O)[O-])c1 | -3 | 96 | 0 | 7.7* | -1 | 6 | 33* | -6 | 17*
Cn1nc(C(=O)NCC(=O)Nc2ccc(F)c(F)c2F)c2ccccc2c1=O | 0 | 128 | 0 | 0 | -1 | 2 | x | x | x
O=C(NCCc1nc2ccccc2[nH]1)c1ccc(F)cc1 | 8 | 112 | 0 | 6.4* | 4 | 0 | 10* | -1 | 1
Clc1ccc(OCCSCc2nc3ccccc3[nH]2)cc1 | -1 | 85 | 0 | 58* | -4 | 2 | 73* | 5 | 48*
O=c1[nH]c2ccccc2nc1-c1nnnn1Cc1ccccc1 | x | x | x | -1 | x | x | x | x | x
